# Experimental data collected from several papers.
# Protocols differ between the studies behind these lines.
Structure (SMILES),assay,test system,conditions,endpoint,result
CN[C@H](CC(C)C)C(=O)N[C@H]1C(=O)N[C@@H](CC(N)=O)C(=O)N[C@H]2C(=O)NC3C(=O)N[C@H](C(=O)N[C@H](C(=O)NCCC[N+](C)(C)C)c4cc(O)cc(O)c4-c4cc3ccc4O)[C@H](O)c3ccc(c(Cl)c3)Oc3cc2cc(c3OC2OC(CO)C(O)[C@H](O)[C@@H]2O[C@H]2CC(C)(NCc3ccc(-c4ccc(Cl)cc4)cc3)[C@H](O)[C@H](C)O2)Oc2ccc(cc2Cl)[C@H]1O (some centres unmarked),,"mouse, plasma","intravenous, 50 mg/kg",clearance,2 mL/min/kg
N=c1c2c(-c3ccccc3)c(-c3ccccc3)n(Cc3ccccc3)c2ncn1[C@H]1CC[C@H](O)CC1,metabolic stability,"beagle dog, hepatocytes","1 µM, 4 h",compound remaining,118%
NCC(=O)Nc1ccc(-n2nc(C(F)(F)F)cc2-c2ccc3c(ccc4ccccc43)c2)cc1,,"mouse, plasma","oral, 80 mg/kg, single dose",CL/F,978 mL/min/kg
Cc1cc(C)nc(Nc2ncc(C(=O)NCCc3c(C)[nH]c4ccccc34)cn2)c1,,"beagle dog, plasma","intravenous, 3 mg/kg",clearance,10 mL/min/kg
CNC(=O)[C@@H](NC(=O)c1cc(OCC2(C)COC2)c(C2CC2)cn1)C(C)(C)C,,"C57BL/6 mouse, plasma",intravenous,clearance,73.8 mL/min/kg
CCN(CC)CCCC[C@H](NC(=O)[C@H](CC(C)C)NC(=O)[C@H](C)NC(=O)[C@H](Cc1ccccc1)NC(=O)c1ccc(C(C)(C)C)cc1)C(=O)N[C@@H](CO)C(=O)OC,,"male Swiss mouse, blood","intravenous, 3 mg/kg",C0,10900 ng/mL
C[C@]12CC[C@H](n3ccnc3)CC1=CC[C@@H]1[C@@H]2CC[C@]2(C)C(n3cnc4ccccc43)=CC[C@@H]12.Cl,,"male CD-1 mouse, plasma","intravenous, 1 mg/kg",C0,544 ng/mL
O=C(Nc1cccnn1)N1CCN([C@@H]2CCOc3cc(C(F)(F)F)ccc32)CC1,,"male Sprague-Dawley rat, plasma","oral, 3 mg/kg",Tmax,40.2 min
Cc1nonc1Cn1nnc2c(N3CC[C@H](O)C3)nc(C(C)(C)C)nc21,,"C57BL/6 mouse, plasma",intravenous,clearance,29.9 mL/min/kg
Cl.Cl.O=C(CCN1CCCCC1)c1ccc(-c2ccc(C(=O)CCN3CCCCC3)cc2)cc1,,"Sprague-Dawley rat, plasma","oral, 25 mg/kg",Tmax,37.8 min
CCC[C@@](N)(CO)CCc1ccc(OCCCCCC(C)C)cc1,,"dog, plasma","oral, 20 mg/kg, fasted",Cmax,669 nM
